# Measured values from ChEMBL document CHEMBL3098105, “7,7'-Diazaindirubin--a small molecule inhibitor of casein kinase 2 in vitro and in cells” (Bioorg Med Chem, 2014).
# How the values were obtained:
# [1] = target: Death-associated protein kinase 3 (Homo sapiens) (UniProt O43293); test: Inhibition of human ZIPK assessed as residual activity at 1 uM relative to control
# MCF7 = test: Cell cycle arrest in human MCF7 cells assessed as accumulation at G2/M phase at 1 uM after 24 hrs using propidium iodide staining by FACS analysis (reference value: 22.13%); type: functional
# [2] = target: T1, Muscle, skeletal receptor tyrosine-protein kinase (Homo sapiens) (UniProt O15146); test: Inhibition of human MuSK assessed as residual activity at 1 uM relative to control
# T1 sequence (whole entry): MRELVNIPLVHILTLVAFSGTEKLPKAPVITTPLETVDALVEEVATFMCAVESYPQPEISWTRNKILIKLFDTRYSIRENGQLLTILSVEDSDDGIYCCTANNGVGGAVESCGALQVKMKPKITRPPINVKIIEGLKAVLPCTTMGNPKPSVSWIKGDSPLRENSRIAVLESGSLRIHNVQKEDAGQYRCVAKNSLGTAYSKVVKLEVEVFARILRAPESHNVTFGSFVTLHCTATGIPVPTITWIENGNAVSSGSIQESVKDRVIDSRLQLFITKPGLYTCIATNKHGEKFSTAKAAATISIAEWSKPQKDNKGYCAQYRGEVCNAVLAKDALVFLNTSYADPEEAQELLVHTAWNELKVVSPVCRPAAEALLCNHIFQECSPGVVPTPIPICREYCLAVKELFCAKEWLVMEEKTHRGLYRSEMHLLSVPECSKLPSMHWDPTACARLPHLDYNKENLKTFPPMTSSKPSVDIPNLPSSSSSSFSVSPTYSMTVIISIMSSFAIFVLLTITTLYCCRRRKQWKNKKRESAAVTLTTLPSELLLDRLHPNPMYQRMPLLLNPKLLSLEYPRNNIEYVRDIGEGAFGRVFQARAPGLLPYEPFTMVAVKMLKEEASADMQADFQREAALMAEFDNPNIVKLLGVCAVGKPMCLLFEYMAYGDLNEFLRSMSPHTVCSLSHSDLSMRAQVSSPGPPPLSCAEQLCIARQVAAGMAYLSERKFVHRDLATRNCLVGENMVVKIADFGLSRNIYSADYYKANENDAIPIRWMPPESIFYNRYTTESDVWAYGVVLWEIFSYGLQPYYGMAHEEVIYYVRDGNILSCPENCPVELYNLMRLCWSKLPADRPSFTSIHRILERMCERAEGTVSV
# [3] = target: Serine/threonine-protein kinase PAK 6 (Homo sapiens) (UniProt Q9NQU5); test: Inhibition of human PAK6 assessed as residual activity at 1 uM relative to control
# [4] = target: Platelet-derived growth factor receptor alpha (Homo sapiens) (UniProt P16234); test: Inhibition of PDGFR-alpha (unknown origin) assessed as residual activity at 1 uM relative to control
# [5] = target: Serine/threonine-protein kinase TAO3 (Homo sapiens) (UniProt Q9H2K8); test: Inhibition of human TAO3 assessed as residual activity at 1 uM relative to control
# [6] = target: Vascular endothelial growth factor receptor 3 (Homo sapiens) (UniProt P35916); test: Inhibition of VEGF-R3 (unknown origin) assessed as residual activity at 1 uM relative to control
# [7] = target: Serine/threonine-protein kinase Nek7 (Homo sapiens) (UniProt Q8TDX7); test: Inhibition of human NEK7 assessed as residual activity at 1 uM relative to control
# [8] = target: Serine/threonine-protein kinase Chk2 (Homo sapiens) (UniProt O96017); test: Inhibition of CHK2 (unknown origin) assessed as residual activity at 10 uM relative to control
# [9] = target: Serine/threonine-protein kinase VRK2 (Homo sapiens) (UniProt Q86Y07); test: Inhibition of human VRK2 assessed as residual activity at 1 uM relative to control
# [10] = Antiproliferative activity against human RXF393 cells after 3 days by sulforhodamine B assay; type: functional; conditions: RXF 393, 72 h
# In short: (§1)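 Tested in the NCI 60 cell line panel. GI50 is the concentration giving 50% inhibition of cell growth, and values are the mean of two series of tests.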
# [11] = target: Serine/threonine-protein kinase D2 (Homo sapiens) (UniProt Q9BZL6); test: Inhibition of human PKD2 assessed as residual activity at 1 uM relative to control
# [12] = target: Protein kinase C epsilon type (Homo sapiens) (UniProt Q02156); test: Inhibition of human PKCepsilon assessed as residual activity at 1 uM relative to control
# [13] = target: CDK7/Cyclin H/MNAT1 (Homo sapiens) (UniProt P51946+P50613+P51948); test: Inhibition of human CDK7/cyclinH/MAT1 assessed as residual activity at 1 uM relative to control; type: protein-complex assay
# [14] = target: Tyrosine-protein kinase JAK2 (Homo sapiens) (UniProt O60674); test: Inhibition of JAK2 (unknown origin) assessed as residual activity at 10 uM relative to control
# [15] = target: Tyrosine-protein kinase BTK (Homo sapiens) (UniProt Q06187); test: Inhibition of human BTK assessed as residual activity at 1 uM relative to control
# [16] = target: Serine/threonine-protein kinase SIK1 (Homo sapiens) (UniProt P57059); test: Inhibition of human SIK assessed as residual activity at 1 uM relative to control
# [17] = target: Aurora kinase B (Homo sapiens) (UniProt Q96GD4); test: Inhibition of Aurora-B (unknown origin) assessed as residual activity at 10 uM relative to control
# [18] = target: Insulin receptor (Homo sapiens) (UniProt P06213); test: Inhibition of human IR assessed as residual activity at 1 uM relative to control
# [19] = target: Inhibitor of nuclear factor kappa-B kinase subunit beta (Homo sapiens) (UniProt O14920); test: Inhibition of human IKKbeta assessed as residual activity at 1 uM relative to control
# [20] = target: G protein-coupled receptor kinase 6 (Homo sapiens) (UniProt P43250); test: Inhibition of human GRK6 assessed as residual activity at 1 uM relative to control
# SK-MEL-28 = test: Antiproliferative activity against human SK-MEL-28 cells after 3 days by sulforhodamine B assay; type: functional; conditions: SK-MEL-28, 72 h; in short: as §1
# [21] = target: Casein kinase I isoform gamma-3 (Homo sapiens) (UniProt Q9Y6M4); test: Inhibition of human CK1gamma3 assessed as residual activity at 1 uM relative to control
# [22] = target: Serine/threonine-protein kinase B-raf (Homo sapiens) (UniProt P15056); test: Inhibition of wild type B-RAF (unknown origin) assessed as residual activity at 10 uM relative to control
# [23] = target: Serine/threonine-protein kinase Nek2 (Homo sapiens) (UniProt P51955); test: Inhibition of human NEK2 assessed as residual activity at 1 uM relative to control
# [24] = target: Glycogen synthase kinase-3 beta (Homo sapiens) (UniProt P49841); test: Inhibition of human GSK3beta assessed as residual activity at 1 uM relative to control
# [25] = target: Dual specificity mitogen-activated protein kinase kinase 4 (Mus musculus) (UniProt P47809); test: Inhibition of mouse MKK4 assessed as residual activity at 1 uM relative to control
# Sequence of Dual specificity mitogen-activated protein kinase kinase 4 (Mus musculus) (P47809 whole entry): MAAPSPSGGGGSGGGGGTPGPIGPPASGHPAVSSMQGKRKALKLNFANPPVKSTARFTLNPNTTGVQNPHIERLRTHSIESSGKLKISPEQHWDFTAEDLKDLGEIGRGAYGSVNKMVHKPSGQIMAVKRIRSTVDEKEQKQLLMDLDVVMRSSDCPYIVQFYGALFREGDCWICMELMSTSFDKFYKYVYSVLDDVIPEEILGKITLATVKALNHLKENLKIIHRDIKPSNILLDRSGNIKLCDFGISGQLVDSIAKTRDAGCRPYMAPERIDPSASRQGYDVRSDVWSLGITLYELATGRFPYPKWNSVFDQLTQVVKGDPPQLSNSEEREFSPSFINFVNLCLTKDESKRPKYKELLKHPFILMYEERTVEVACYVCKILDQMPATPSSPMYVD
# Sequence of Serine/threonine-protein kinase TAO3 (Homo sapiens) (Q9H2K8 whole entry): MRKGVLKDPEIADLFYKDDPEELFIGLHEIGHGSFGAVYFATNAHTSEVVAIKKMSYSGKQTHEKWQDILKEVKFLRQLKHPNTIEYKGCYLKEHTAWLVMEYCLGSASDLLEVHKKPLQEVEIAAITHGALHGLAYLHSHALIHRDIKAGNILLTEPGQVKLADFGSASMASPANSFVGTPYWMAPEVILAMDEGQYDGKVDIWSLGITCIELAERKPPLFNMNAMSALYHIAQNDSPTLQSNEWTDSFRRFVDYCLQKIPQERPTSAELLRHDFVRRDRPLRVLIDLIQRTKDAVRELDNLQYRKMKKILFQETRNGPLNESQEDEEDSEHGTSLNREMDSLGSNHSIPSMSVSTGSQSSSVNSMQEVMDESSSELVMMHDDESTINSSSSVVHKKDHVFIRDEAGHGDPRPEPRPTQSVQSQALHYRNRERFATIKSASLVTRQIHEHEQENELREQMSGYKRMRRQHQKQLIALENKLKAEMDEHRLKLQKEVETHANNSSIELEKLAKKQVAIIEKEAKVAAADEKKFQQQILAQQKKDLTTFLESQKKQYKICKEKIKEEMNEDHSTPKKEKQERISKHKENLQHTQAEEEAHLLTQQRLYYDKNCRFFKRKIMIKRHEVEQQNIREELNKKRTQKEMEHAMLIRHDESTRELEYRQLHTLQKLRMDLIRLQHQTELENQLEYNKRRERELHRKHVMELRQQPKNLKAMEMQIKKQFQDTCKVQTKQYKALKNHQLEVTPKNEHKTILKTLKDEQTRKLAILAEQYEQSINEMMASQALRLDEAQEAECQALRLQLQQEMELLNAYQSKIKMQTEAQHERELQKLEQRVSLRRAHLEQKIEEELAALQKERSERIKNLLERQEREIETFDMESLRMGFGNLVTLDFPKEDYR
# Sequence of Tyrosine-protein kinase BTK (Homo sapiens) (Q06187 whole entry): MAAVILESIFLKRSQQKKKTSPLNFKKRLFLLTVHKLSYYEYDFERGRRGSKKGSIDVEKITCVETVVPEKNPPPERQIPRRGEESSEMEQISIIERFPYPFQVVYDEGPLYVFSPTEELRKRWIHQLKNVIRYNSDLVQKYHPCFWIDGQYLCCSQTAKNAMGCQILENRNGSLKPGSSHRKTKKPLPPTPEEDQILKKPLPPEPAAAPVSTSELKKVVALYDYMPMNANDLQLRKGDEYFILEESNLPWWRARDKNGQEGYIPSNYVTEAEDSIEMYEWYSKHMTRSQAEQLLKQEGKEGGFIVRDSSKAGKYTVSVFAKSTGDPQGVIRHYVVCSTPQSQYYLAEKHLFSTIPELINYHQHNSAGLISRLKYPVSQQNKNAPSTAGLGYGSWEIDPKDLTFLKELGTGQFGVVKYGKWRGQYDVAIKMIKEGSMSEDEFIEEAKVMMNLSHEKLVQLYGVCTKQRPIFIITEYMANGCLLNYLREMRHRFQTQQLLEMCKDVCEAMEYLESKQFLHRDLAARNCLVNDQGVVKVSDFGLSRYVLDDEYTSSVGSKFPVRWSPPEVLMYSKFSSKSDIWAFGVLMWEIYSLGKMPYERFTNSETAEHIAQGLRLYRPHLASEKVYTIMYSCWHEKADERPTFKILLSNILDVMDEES
# Sequence of Tyrosine-protein kinase JAK2 (Homo sapiens) (O60674 whole entry): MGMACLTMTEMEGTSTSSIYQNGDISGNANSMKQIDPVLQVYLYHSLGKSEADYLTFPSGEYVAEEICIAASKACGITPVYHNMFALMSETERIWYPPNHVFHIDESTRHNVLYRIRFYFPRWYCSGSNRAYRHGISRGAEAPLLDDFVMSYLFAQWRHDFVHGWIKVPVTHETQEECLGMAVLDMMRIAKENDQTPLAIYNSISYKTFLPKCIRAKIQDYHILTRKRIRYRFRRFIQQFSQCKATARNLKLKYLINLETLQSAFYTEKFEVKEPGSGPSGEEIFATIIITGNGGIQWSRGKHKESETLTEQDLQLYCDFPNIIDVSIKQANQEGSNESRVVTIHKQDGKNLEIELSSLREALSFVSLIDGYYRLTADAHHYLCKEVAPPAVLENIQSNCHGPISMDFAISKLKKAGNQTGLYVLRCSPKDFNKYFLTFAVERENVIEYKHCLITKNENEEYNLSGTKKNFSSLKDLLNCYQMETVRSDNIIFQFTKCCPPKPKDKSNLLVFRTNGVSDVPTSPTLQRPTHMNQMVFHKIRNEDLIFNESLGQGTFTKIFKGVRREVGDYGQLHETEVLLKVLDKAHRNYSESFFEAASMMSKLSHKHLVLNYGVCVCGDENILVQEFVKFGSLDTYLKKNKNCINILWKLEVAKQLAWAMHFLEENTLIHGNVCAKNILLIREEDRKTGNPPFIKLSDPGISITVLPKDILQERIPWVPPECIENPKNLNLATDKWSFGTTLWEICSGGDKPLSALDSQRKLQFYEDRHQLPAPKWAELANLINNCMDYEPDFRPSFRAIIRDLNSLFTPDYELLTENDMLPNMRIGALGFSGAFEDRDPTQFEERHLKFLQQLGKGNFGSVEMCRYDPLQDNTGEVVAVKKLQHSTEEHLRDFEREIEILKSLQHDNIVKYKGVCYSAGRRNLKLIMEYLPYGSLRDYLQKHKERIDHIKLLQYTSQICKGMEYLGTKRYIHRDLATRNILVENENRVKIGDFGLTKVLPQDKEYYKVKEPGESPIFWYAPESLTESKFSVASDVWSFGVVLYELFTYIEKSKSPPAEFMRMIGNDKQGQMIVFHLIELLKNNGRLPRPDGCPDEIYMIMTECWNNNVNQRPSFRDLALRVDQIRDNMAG
# Sequence of G protein-coupled receptor kinase 6 (Homo sapiens) (P43250 whole entry, looked up): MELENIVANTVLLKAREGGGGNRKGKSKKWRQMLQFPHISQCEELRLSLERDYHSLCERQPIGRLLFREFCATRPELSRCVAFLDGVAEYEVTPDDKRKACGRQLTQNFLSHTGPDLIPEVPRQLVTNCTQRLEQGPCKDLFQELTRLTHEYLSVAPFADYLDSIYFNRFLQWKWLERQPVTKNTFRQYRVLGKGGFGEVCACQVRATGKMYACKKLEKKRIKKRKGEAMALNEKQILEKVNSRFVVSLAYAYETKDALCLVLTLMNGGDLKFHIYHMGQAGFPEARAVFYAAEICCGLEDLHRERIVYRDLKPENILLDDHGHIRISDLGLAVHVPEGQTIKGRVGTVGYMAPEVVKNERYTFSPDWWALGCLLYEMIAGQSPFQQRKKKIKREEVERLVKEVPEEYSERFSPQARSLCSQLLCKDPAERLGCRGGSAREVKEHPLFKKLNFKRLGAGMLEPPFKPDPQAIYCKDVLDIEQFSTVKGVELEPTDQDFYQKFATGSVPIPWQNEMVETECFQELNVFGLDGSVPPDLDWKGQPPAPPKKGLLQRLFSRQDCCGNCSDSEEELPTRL
# Sequence of Serine/threonine-protein kinase PAK 6 (Homo sapiens) (Q9NQU5 whole entry, looked up): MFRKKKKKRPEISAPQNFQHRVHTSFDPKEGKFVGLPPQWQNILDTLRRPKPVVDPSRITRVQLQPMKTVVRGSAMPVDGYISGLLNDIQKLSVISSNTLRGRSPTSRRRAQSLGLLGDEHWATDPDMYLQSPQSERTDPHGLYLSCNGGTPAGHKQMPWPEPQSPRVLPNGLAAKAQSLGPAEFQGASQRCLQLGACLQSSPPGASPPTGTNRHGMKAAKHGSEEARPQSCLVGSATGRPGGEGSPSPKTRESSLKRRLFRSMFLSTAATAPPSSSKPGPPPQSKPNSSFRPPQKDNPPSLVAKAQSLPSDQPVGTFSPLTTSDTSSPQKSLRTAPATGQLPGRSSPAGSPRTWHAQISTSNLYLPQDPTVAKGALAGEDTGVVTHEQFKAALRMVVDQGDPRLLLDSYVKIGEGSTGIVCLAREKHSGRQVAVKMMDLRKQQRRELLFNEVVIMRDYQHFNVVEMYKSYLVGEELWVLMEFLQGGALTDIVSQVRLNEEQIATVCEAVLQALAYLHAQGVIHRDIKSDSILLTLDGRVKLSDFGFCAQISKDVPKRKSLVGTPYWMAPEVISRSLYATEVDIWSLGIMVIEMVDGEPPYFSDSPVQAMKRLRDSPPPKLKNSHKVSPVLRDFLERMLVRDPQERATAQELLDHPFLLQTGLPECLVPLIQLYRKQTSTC
# Sequence of Casein kinase I isoform gamma-3 (Homo sapiens) (Q9Y6M4 whole entry, looked up, canonical isoform): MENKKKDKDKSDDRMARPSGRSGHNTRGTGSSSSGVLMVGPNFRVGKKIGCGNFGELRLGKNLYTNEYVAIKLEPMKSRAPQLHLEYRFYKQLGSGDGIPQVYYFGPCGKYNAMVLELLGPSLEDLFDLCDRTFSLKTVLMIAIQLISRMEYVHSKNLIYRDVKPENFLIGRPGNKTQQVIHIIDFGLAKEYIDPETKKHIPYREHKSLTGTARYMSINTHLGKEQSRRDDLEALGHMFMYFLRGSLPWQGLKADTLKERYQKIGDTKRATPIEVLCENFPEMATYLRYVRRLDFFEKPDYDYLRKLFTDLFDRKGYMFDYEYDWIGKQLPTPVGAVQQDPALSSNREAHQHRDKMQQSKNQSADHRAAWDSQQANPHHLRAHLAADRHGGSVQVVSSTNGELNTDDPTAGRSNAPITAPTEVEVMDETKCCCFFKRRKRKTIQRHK
compound,measurement,setting,value
O=C1Nc2ncccc2/C1=C1/Nc2ncccc2C1=O,Activity,[1],118%
same,Activity,MCF7,22.63%
same,Activity,[2],134%
same,Activity,[3],51%
same,Activity,[4],94%
same,Activity,[5],96%
same,Activity,[6],82%
same,Activity,[7],57%
same,Activity,[8],84%
same,Activity,[9],110%
same,GI50,[10],2.19 µM
same,Activity,[11],100%
same,Activity,[12],87%
same,Activity,[13],76%
same,Activity,[14],92%
same,Activity,[15],140%
same,Activity,[16],32%
same,Activity,[17],88%
same,Activity,[18],98%
same,Activity,[19],110%
same,Activity,[20],94%
same,GI50,SK-MEL-28,2.83 µM
same,Activity,[21],37%
same,Activity,[22],94%
same,Activity,[23],101%
same,Activity,[24],63%
same,Activity,[25],110%
